Measurements from ChEMBL document CHEMBL4715812, “Zampanolide Binding to Tubulin Indicates Cross-Talk of Taxane Site with Colchicine and Nucleotide Sites” (J Nat Prod, 2018).
The source made the active and inactive calls. The calls are words filed in the database; no cut-off is given here.

Assays:
Bos taurus [1] = organism: Bos taurus; assay: Binding affinity to calf brain tubulin assessed as compound-protein complex stoichiometry ratio of 1:1 in absence of Mg2+ by spectrofluorometry analysis
Bos taurus [2] = organism: Bos taurus; assay: Binding affinity to zampanolide-modified calf brain tubulin
Bos taurus [3] = organism: Bos taurus; assay: Binding affinity to zampanolide-modified calf brain tubulin assessed as compound-protein complex stoichiometry ratio of 1:1 in absence of Mg2+ by spectrofluorometry assay
Bos taurus [4] = organism: Bos taurus; assay: (§1) Covalent modification of compound-ligated activated form of calf brain dimeric tubulin assessed as effect on nucleotide binding affinity at E-site by measuring ratio of GTP concentration to tubulin concentration incubated for 1.5 hrs in presence or absence of 10 uM GTP followed by passage through sephadex G25 column by HPLC analysis (reference value: 1.94 +/- 0.03)
Procedure, shortened: (§2)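 40 μM calf-brain tubulin in PEDTA buffer (10 mM NaPi, 1 mM EDTA, pH 7.0) incubated 1.5 h at 25 °C with 10% excess ligand or DMSO. Unbound nucleotide removed on Sephadex G-25 in PEDTA plus 10 μM GTP and […] at 4 °C. Aliquot diluted 20-fold in 10 mM NaPi, 1% SDS, pH 7.0; tubulin and nucleotide quantified, nucleotides by HPLC after extraction.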

Homo sapiens [5] = organism: Homo sapiens; assay: (§3) Covalent modification of GAB-buffer assembled microtubule (unknown origin) assessed as effect on nucleotide binding affinity at E-site by measuring ratio of GTP concentration to tubulin concentration incubated for 30 mins in presence or absence of 1 mM GTP and measured after 20 mins by HPLC analysis (reference value: 1)
Procedure, shortened: (§4)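 Calf-brain tubulin equilibrated in PEDTA (10 mM NaPi, 1 mM EDTA, pH 7.0), with 10% molar excess ligand or DMSO, then supplemented with 3.4 M glycerol, 1 mM EGTA, MgCl2 to 6 mM, and no nucleotide or 1 mM GTP. Assembled 30 min at 37 °C, spun 20 min at 37 °C, pellets washed in warm GAB without GTP. Tubulin measured, nucleotides extracted and quantified by HPLC.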

Homo sapiens [6] = organism: Homo sapiens; assay: as §3, with “of GDP” for “of GTP”, “to microtubule” for “to tubulin”; procedure, shortened: as §4
Bos taurus [7] = organism: Bos taurus; assay: as §1, with “of GDP nucleotide” for “of GTP”, “value: 0.06” for “value: 1.94”; procedure, shortened: as §2
Bos taurus [8] = organism: Bos taurus; assay: Induction of oligomerization calf brain tubulin assessed as formation of microtubule at 100 uM incubated for 30 mins in presence of GTP and 3 mM Mg2+ by electron micrography analysis
Bos taurus [9] = organism: Bos taurus; assay: Induction of oligomerization of compound-ligated activated form of calf brain tubulin at 55 uM incubated for 30 mins in presence of 0.1 mM GDP and 0.039 mM Mg2+ by analytical ultracentrifugation
Procedure, shortened: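 Sedimentation velocity of 50 μM tubulin with 55 μM zampanolide or DMSO in PEDTA, 0.1 mM GDP, 1 mM total Mg2+ (0.039 mM free); 25 °C for 30 min, 40 000 rpm; c(S) fitted, corrected to water/20 °C.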

Homo sapiens [10] = organism: Homo sapiens; assay: Induction of oligomerization of compound modified microtubule (unknown origin) assessed as peloruside binding constant at 25 degreeC incubated for 30 mins followed by GTP addition and measured after 30 mins by HPLC analysis; conditions: time 1.0 hrs
Procedure, shortened: (§5)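 Stabilized cross-linked microtubules (0.6 μM) preincubated 30 min, 25 °C with 10% excess zampanolide or DMSO in GAB (3.4 M glycerol, 10 mM NaPi, 1 mM EDTA, 6 mM MgCl2, 0.1 mM GTP, pH 6.7); peloruside 0.1–10 μM added, further 30 min at 25 °C; spun 20 min at 50 000 rpm; supernatant/pellet ligand by reverse-phase HPLC at 205/230 nm; Kb fitted, three independent measurements.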

Bos taurus [11] = organism: Bos taurus; assay: Induction of oligomerization of compound-ligated activated form of calf brain tubulin assessed as formation of double rings by measuring sedimentation coefficient at 55 uM incubated for 30 mins in presence of GDP and 3.31 mM Mg2+ by analytical ultracentrifugation
Procedure, shortened: (§6)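 Calf-brain tubulin 50 μM in PEDTA with 55 μM zampanolide or DMSO, 1 mM GDP, 7 mM total (3.31 mM free) Mg2+, plus DTT; incubated 25 °C, 30 min, sedimentation velocity at 40 000 rpm; c(S) by least-squares boundary modelling corrected to water/20 °C; assembled polymer checked by uranyl acetate negative-stain EM.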

Bos taurus [12] = organism: Bos taurus; assay: Induction of oligomerization of compound-ligated activated form of calf brain tubulin assessed as formation of microtubule by measuring sedimentation coefficient at 55 uM incubated for 30 mins in presence of GDP and 3.31 mM Mg2+ by electron micrography analysis; procedure, shortened: as §6
Bos taurus [13] = organism: Bos taurus; assay: Induction of oligomerization of compound-ligated activated form of calf brain tubulin assessed as formation of tetramers by measuring sedimentation coefficient at 55 uM incubated for 30 mins in presence of GDP and 3.31 mM Mg2+ by analytical ultracentrifugation; procedure, shortened: as §6
Bos taurus [14] = organism: Bos taurus; assay: Induction of oligomerization of compound-ligated activated form of calf brain tubulin assessed as tubulin-tubulin interaction causing aggregation formation at 55 uM incubated for 30 mins in presence of GTP and 1.5 mM Mg2+ by analytical ultracentrifugation
Procedure, shortened: (§7)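 Tubulin 50 μM in PEDTA with 55 μM zampanolide or DMSO and 0.1 mM GTP; Mg2+ 1.5 mM total (0.14 mM free) or 3 mM total (0.77 mM free), free Mg2+ corrected for phosphate, nucleotide, EDTA binding; 25 °C, 30 min, then 40 000 rpm ultracentrifugation; c(S) distributions; negative-stain EM of samples.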

Bos taurus [15] = organism: Bos taurus; assay: Induction of oligomerization of compound-ligated activated form of calf brain tubulin assessed as formation of dimers by measuring sedimentation coefficient at 55 uM incubated for 30 mins in presence of GDP and 3.31 mM Mg2+ by […]; procedure, shortened: as §6
Bos taurus [16] = organism: Bos taurus; assay: Induction of oligomerization of compound-ligated activated form of calf brain tubulin assessed as oligomer formation by measuring sedimentation coefficient at 55 uM incubated for 30 mins in presence of GTP/GDP and 0.14 mM Mg2+ by analytical ultracentrifugation
Bos taurus [17] = organism: Bos taurus; assay: Induction of oligomerization of compound-ligated activated form of calf brain tubulin assessed as formation of microtubule at 55 uM incubated for 30 mins in presence of GTP and 3 mM Mg2+ by electron micrography analysis; procedure, shortened: as §7
Bos taurus [18] = organism: Bos taurus; assay: Induction of oligomerization of compound-ligated activated form of calf brain tubulin at 55 uM incubated for 30 mins in presence of 0.1 mM GTP and 0.028 mM Mg2+ by analytical ultracentrifugation
Procedure, shortened: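 Sedimentation velocity of 50 μM tubulin with 55 μM zampanolide or DMSO in PEDTA, 0.1 mM GTP, 1 mM total Mg2+ (0.028 mM free); 25 °C for 30 min, 40 000 rpm; c(S) fitted, corrected to water/20 °C.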

Homo sapiens [19] = organism: Homo sapiens; assay: Binding affinity to stabilized microtubule (unknown origin) at 25 degreeC incubated for 30 mins followed by GTP addition and measured after 30 mins by HPLC analysis; conditions: time 1.0 hrs; procedure, shortened: as §5

## COc1ccc(-c2ccc(OC)c(=O)cc2)c(OC)c1OC
Bos taurus [1]
  Activity: Active
Bos taurus [2]
  Kb: 4.5 10^6/M
Bos taurus [3]
  Activity: Active

## C=C1C[C@H]2C/C=C/C(=O)C/C(C)=C\C=C\C(=O)O[C@@H](C=O)C/C(C)=C/[C@@H](C1)O2
Bos taurus [4]
  Ratio: 1.33
Homo sapiens [5]
  Ratio: 0.95
Homo sapiens [6]
  Ratio: 0.84
Bos taurus [7]
  Ratio: 0.03

## C/C(=C\c1csc(C)n1)[C@@H]1C[C@@H]2O[C@]2(C)CCC[C@H](C)[C@H](O)[C@@H](C)C(=O)C(C)(C)[C@@H](O)CC(=O)O1
Bos taurus [8]
  Activity: Active

## C=C1C[C@@H]2C/C=C/C(=O)C/C(C)=C\C=C\C(=O)O[C@H]([C@H](O)NC(=O)/C=C\C=C\C)C/C(C)=C/[C@H](C1)O2
Bos taurus [9]
  Activity: inactive
Homo sapiens [10]
  Kb: 3.1 10^6/M
Bos taurus [4]
  Ratio: 0.91
Bos taurus [11]
  S20,w: 36 Svedberg
Bos taurus [12]
  S20,w: > 50 Svedberg
Bos taurus [13]
  S20,w: 8 Svedberg
Bos taurus [14]
  Activity: inactive
Homo sapiens [5]
  Ratio: 0.92
Bos taurus [15]
  S20,w: 6 Svedberg
Homo sapiens [6]
  Ratio: 0.84
Bos taurus [7]
  Ratio: 0.04
Bos taurus [16]
  S20,w: 9 Svedberg
Bos taurus [17]
  S20,w: > 50 Svedberg
Bos taurus [18]
  Activity: inactive

## CC(=O)O[C@@]12CO[C@@H]1C[C@H](O)[C@@]1(C)C(=O)[C@H](O)C3=C(C)[C@@H](OC(=O)[C@H](O)[C@@H](NC(=O)OC(C)(C)C)c4ccccc4)C[C@@](O)([C@@H](OC(=O)c4ccccc4)[C@H]21)C3(C)C
Homo sapiens [5]
  Ratio: 1.02
Homo sapiens [6]
  Ratio: 1.03

## CC1=C[C@H]2[C@@H](O)[C@H](C)[C@@H](O)[C@@H]2[C@H]2[C@@H]3C4=C5O[C@@](C)(CC[C@H](OC4=O)[C@@H]5C)[C@@H]3C[C@@H]12
Bos taurus [4]
  Ratio: 1.83
Homo sapiens [5]
  Ratio: 1.03
Homo sapiens [6]
  Ratio: 0.97
Bos taurus [7]
  Ratio: 0.02

## CC[C@H](/C=C(/C)[C@@H]1C[C@@H](OC)C[C@H](O)C(C)(C)[C@@]2(O)O[C@@H](C[C@@H](OC)[C@H](O)C(=O)O1)C[C@@H](OC)[C@H]2O)CO
Homo sapiens [19]
  Kb: 4 10^6/M
